Data on one molecule can be found in ChEMBL document CHEMBL2016496, “The SAR development of dihydroimidazoisoquinoline derivatives as phosphodiesterase 10A inhibitors for the treatment of schizophrenia” (Bioorg Med Chem Lett, 2012).

Activity calls are given as the source filed them. The rule behind the calls is not given here.

For data set [1], the target named is cAMP and cAMP-inhibited cGMP 3',5'-cyclic phosphodiesterase 10A (Homo sapiens, UniProt Q9Y233). Nature of the data set: Inhibition of human recombinant PDE10A assessed as inhibition of [3H]cAMP hydrolysis by scintillation proximity assay. The procedure, abridged:
(§1)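 Scintillation proximity assay on recombinant human PDEs 1–11, with [³H]cAMP as substrate and hydrolysis of cAMP to AMP as read-out. Ki values are means of two experiments.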
(SPA uses beads or plates that emit light when radiolabelled molecules are held near them.)

The target of data set [2] is cGMP-inhibited 3',5'-cyclic phosphodiesterase 3A (Homo sapiens, UniProt Q14432). Nature of the data set: Inhibition of human recombinant PDE3A assessed as inhibition of [3H]cAMP hydrolysis by scintillation proximity assay. The procedure, abridged:
as §1

The nature of data set [3]: Clearance in human hepatocytes assessed per 10^6 cells. The format is ADME, cell-based, Hepatocyte. The following applies: read-out: CLH.
Data set [4] in a line: Clearance in rat hepatocytes assessed per 10^6 cells. The following applies: read-out: CLH. The format is ADME, cell-based, Hepatocyte.
The nature of data set [5]: Clearance in monkey hepatocytes assessed per 10^6 cells. The following applies: rhesus monkey, read-out: CLH. The format is ADME, cell-based, Macaca mulatta, Hepatocyte.
Data set [6] is described as follows: Efflux ratio in human Caco2 cells. It counts as ADME, cell-based. The following applies: Caco-2.
For the next data set, the system named is Rattus norvegicus. Nature of the data set: Antipsychotic activity in CD rat assessed as inhibition of MK801-induced hyperactivity at 3 mg/kg, po. The format is functional, organism-based. Also on record: dose 3 mg/kg. The procedure, abridged:
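Male CD rats were habituated to locomotor activity chambers 24 h before testing. On test day, MK-801 (0.3 mg/kg, sc) was co-administered with the PDE10 inhibitor (po) and the rats were placed in the apparatus. Inhibition is the activity of the inhibitor+MK-801 group as a percent of the vehicle+MK-801 group.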

A short description of data set [7]: Solubility of the compound in 2% DMSO at pH 7.4. It counts as physicochemical.
The next data set concerns the target hERG (KCNH2) (Homo sapiens, UniProt Q12809). Nature of the data set: Inhibition of human ERG at 10 uM. In short, it runs like this: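 hERG inhibition was measured on the IonWorks platform at 10 µM.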
Data set [8] can be described thus: Dissociation constant, pKa of the compound. It counts as physicochemical.
Another data set addresses Phosphodiesterase 1 (Homo sapiens, UniProt P54750+Q01064+Q14123). Nature of the data set: Inhibition of human recombinant PDE1 assessed as inhibition of [3H]cAMP hydrolysis by scintillation proximity assay. The format is protein assay. In short, it runs like this:
as §1

Data set [9] addresses cGMP-dependent 3',5'-cyclic phosphodiesterase (Homo sapiens, UniProt O00408). Nature of the data set: Inhibition of human recombinant PDE2 assessed as inhibition of [3H]cAMP hydrolysis by scintillation proximity assay. The procedure, abridged: as §1
Another data set has as its target Phosphodiesterase 4 (Homo sapiens, UniProt P27815+Q08499+Q07343+Q08493). Nature of the data set: Inhibition of human recombinant PDE4 assessed as inhibition of [3H]cAMP hydrolysis by scintillation proximity assay. The format is protein assay. In short, it runs like this:
as §1

The target of data set [10] is cGMP-specific 3',5'-cyclic phosphodiesterase (Homo sapiens, UniProt O76074). Nature of the data set: Inhibition of human recombinant PDE5 assessed as inhibition of [3H]cAMP hydrolysis by scintillation proximity assay. In short, it runs like this: as §1
In another data set the target is Phosphodiesterase 6. Nature of the data set: Inhibition of human recombinant PDE6 assessed as inhibition of [3H]cAMP hydrolysis by scintillation proximity assay. The format is protein assay. The procedure, abridged: as §1
A further data set addresses Phosphodiesterase 8 (Homo sapiens, UniProt O95263+O60658). Nature of the data set: Inhibition of human recombinant PDE8 assessed as inhibition of [3H]cAMP hydrolysis by scintillation proximity assay. The format is protein assay. In short, it runs like this:
as §1

The target in data set [11] is High affinity cGMP-specific 3',5'-cyclic phosphodiesterase 9A (Homo sapiens, UniProt O76083). Nature of the data set: Inhibition of human recombinant PDE9 assessed as inhibition of [3H]cAMP hydrolysis by scintillation proximity assay. The procedure, abridged: as §1
Data set [12] has as its target Dual 3',5'-cyclic-AMP and -GMP phosphodiesterase 11A (Homo sapiens, UniProt Q9HCR9). Nature of the data set: Inhibition of human recombinant PDE11 assessed as inhibition of [3H]cAMP hydrolysis by scintillation proximity assay. The procedure, abridged: as §1
In data set [13] the target is High affinity 3',5'-cyclic-AMP phosphodiesterase 7A (Homo sapiens, UniProt Q13946). Nature of the data set: Inhibition of human recombinant PDE7A1 assessed as inhibition of [3H]cAMP hydrolysis at 3 uM by scintillation proximity assay. The procedure, abridged:
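Recombinant human PDE3A or PDE7A1 was tested at a single 3 µM level in the scintillation proximity assay, with [³H]cAMP as substrate and cAMP-to-AMP hydrolysis as read-out. Results are expressed as % inhibition.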

Data set [14] in a line: Toxicity in Cebus monkey assessed as akathisia at 3 to 6 mg/kg, po. The following applies: in vivo. The format is organism-based. Set-up: dose 3-6 mg/kg, route oral.
Data set [15] in a line: Toxicity in Cebus monkey assessed as extrapyramidal symptoms at 3 to 6 mg/kg, po. The format is organism-based. The following applies: in vivo. Also on record: dose 3-6 mg/kg, route oral.

Sequence of High affinity 3',5'-cyclic-AMP phosphodiesterase 7A (Q13946 whole entry): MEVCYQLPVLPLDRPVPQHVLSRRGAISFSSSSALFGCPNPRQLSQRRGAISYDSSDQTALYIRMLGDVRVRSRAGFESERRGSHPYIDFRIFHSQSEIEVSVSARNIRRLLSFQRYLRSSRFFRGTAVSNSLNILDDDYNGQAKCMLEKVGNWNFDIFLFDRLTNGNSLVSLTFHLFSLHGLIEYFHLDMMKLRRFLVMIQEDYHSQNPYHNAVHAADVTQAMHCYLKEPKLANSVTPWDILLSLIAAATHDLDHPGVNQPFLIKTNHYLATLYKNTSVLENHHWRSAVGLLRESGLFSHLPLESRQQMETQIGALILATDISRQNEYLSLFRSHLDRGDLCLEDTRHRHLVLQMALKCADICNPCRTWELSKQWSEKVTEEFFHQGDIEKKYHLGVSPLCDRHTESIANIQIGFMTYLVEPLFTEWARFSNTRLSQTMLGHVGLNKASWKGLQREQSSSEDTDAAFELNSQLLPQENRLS
Sequence of cAMP and cAMP-inhibited cGMP 3',5'-cyclic phosphodiesterase 10A (Q9Y233 whole entry): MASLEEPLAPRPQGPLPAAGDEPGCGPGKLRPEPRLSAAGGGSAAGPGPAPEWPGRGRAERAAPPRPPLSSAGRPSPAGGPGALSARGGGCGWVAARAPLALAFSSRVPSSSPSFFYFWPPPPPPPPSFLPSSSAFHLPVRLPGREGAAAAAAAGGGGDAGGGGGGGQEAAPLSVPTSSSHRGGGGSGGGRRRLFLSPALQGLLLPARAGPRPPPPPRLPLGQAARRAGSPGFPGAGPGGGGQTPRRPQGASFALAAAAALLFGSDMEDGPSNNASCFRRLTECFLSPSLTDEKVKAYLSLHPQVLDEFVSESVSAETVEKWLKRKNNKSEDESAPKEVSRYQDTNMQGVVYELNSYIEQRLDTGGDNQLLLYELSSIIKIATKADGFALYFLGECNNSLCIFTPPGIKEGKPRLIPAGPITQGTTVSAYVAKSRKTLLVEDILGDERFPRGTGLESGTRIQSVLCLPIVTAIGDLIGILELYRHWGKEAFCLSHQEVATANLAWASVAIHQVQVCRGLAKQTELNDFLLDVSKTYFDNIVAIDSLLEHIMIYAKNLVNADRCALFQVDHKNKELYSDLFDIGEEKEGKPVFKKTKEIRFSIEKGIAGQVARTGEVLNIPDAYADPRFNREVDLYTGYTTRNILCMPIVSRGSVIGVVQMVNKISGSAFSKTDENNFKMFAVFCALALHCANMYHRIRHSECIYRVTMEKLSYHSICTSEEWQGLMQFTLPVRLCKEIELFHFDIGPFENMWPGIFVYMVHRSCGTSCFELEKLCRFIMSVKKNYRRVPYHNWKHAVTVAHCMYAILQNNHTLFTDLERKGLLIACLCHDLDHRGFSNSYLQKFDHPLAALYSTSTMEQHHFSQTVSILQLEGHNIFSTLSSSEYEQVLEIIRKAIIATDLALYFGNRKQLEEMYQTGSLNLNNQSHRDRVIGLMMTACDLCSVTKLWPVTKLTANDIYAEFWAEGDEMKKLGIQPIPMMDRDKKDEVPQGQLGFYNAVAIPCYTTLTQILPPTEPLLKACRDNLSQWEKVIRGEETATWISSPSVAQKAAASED
Sequence of hERG (KCNH2) (Q12809 whole entry): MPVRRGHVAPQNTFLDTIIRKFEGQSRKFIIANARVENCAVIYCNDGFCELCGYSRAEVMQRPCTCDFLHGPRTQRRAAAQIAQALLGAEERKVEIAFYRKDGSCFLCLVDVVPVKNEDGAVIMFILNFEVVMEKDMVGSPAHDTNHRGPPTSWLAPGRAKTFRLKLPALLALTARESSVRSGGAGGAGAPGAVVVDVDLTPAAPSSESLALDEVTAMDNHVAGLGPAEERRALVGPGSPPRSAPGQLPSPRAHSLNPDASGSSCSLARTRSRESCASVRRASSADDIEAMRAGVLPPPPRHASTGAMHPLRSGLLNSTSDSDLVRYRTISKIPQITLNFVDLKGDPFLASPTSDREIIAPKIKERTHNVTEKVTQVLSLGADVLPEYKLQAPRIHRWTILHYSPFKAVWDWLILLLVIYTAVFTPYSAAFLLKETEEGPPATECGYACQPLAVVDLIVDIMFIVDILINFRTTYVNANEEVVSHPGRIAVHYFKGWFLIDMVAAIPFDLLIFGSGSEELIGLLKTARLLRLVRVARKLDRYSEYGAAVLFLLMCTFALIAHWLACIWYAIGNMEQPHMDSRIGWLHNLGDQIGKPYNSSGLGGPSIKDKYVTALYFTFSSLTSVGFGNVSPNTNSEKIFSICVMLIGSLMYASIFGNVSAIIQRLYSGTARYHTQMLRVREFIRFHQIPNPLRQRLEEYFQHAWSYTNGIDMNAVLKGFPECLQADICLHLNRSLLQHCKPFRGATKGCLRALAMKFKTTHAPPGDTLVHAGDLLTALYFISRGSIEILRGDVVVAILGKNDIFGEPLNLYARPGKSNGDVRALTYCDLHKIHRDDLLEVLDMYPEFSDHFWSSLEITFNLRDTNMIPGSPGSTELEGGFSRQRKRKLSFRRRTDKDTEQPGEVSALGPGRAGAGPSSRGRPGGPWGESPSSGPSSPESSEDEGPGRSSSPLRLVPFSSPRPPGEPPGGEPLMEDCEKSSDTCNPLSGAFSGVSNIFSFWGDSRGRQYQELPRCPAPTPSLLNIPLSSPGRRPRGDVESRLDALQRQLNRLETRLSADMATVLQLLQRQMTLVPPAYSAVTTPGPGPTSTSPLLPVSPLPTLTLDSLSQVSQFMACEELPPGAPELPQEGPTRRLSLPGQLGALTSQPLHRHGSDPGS
Sequence of cGMP-dependent 3',5'-cyclic phosphodiesterase (O00408 whole entry): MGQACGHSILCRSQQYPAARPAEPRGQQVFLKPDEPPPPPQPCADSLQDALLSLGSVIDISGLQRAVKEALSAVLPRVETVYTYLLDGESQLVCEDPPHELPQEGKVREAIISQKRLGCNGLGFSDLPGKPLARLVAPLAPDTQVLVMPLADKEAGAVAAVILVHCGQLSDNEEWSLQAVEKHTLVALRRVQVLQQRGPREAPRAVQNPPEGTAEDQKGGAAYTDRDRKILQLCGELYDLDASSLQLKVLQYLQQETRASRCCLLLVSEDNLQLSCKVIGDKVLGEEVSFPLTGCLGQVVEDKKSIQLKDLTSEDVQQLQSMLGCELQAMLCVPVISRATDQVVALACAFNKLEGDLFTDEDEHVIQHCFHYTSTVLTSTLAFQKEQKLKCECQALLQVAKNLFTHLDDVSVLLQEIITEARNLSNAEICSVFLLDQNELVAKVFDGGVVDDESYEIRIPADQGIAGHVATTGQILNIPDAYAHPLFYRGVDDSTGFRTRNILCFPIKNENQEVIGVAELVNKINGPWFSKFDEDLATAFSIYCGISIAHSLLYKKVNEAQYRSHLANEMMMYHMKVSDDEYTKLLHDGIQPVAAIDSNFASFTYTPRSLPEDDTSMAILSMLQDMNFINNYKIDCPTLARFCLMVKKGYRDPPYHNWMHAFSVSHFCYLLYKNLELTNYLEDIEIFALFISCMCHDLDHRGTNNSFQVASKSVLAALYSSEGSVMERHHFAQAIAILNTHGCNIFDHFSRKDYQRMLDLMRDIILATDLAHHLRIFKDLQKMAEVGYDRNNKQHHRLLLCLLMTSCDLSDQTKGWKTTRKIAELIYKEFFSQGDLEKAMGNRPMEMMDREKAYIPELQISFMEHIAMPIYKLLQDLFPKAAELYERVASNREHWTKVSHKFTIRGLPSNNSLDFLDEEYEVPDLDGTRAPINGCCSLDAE
Sequence of cGMP-inhibited 3',5'-cyclic phosphodiesterase 3A (Q14432 whole entry): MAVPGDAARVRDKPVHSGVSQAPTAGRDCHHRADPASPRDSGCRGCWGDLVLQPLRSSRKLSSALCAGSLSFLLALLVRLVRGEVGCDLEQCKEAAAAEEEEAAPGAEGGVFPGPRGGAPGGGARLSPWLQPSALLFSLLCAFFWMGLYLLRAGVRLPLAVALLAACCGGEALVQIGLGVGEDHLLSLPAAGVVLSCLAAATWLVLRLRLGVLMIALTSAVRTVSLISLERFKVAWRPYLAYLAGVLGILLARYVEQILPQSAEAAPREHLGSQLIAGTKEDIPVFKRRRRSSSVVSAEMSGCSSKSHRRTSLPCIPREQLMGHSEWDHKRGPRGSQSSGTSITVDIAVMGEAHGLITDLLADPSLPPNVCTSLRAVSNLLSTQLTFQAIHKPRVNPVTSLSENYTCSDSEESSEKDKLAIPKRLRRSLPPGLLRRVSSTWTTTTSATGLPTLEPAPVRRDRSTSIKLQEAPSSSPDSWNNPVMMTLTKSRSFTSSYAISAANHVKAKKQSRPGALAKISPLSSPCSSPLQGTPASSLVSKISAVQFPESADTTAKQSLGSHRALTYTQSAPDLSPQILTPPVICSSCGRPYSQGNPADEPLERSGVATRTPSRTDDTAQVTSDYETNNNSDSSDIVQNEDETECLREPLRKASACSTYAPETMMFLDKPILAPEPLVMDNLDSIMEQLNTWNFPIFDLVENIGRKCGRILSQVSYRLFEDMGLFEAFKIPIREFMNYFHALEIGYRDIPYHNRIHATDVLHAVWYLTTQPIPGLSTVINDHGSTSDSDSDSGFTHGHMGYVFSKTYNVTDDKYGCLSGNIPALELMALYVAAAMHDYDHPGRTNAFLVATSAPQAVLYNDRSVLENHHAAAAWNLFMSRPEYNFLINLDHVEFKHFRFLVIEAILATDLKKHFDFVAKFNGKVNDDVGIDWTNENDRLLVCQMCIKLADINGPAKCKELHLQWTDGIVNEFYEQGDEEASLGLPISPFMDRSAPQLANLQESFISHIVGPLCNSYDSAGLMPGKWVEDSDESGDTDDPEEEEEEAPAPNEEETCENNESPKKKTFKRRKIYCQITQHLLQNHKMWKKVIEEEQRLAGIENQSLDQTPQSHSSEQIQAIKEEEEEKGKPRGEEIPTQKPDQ

The term Ki denotes a measure of affinity in units of concentration, obtained from inhibition or displacement. One may read the efflux ratio as the permeability from basolateral to apical divided by that in the opposite direction, in the common usage. In general, solubility refers to how much of the substance goes into solution per volume. What is called inhibition is the change of the read-out against control, counted positive when it falls. As a reminder, the pKa is the pH at which an ionisable group is half protonated. Turning to `COc1cc2c(cc1OC)-c1c(-c3cccnc3)ncn1CC2`, the Ki was 0.029 µM in data set [1]; 0.449 µM in data set [2]; greater than 4.274 µM at Phosphodiesterase 1; greater than 4.27 µM in [9]; greater than 4.274 µM at Phosphodiesterase 4; greater than 4.27 µM in [10]. Besides, the Ki on Phosphodiesterase 6 is greater than 4.274 µM; at Phosphodiesterase 8 it was greater than 4.274 µM; in [11], greater than 4.27 µM; in data set [12], greater than 4.27 µM. For the same molecule, the hepatocyte CLint in [3] turned out to be 1.7 µL/min/1e6 cells; in data set [4], 11.8 µL/min/1e6 cells; in data set [5] it was 38.7 µL/min/1e6 cells. For the same molecule, the efflux ratio in [6] is 1.4. In the data set on Rattus norvegicus, the outcome was Active. In data set [7], this molecule gave a solubility greater than 200 µM. At hERG (KCNH2), this molecule came in with an inhibition at 10 µM of 24%. In [8], this molecule had a pKa of 3.5. For the same molecule, the inhibition in [13] is 45%. The Activity entry in data set [14] and in [15] was “Non-toxic” in each case.
